pIC50: −log10 of the molar value.
How the values were obtained:
Midkine = target: T1, Midkine (Homo sapiens, UniProt P21741); assay: Inhibition of fluorescein labelled heparin-like hexasaccharide probe binding to recombinant human midkine after 5 mins by fluorescence polarization assay
T1 sequence (P21741 whole entry): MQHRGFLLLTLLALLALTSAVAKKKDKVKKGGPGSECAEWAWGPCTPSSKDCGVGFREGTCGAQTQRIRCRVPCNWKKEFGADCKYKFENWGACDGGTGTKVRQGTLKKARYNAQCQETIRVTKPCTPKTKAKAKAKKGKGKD
In short: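 Recombinant human midkine at 63 nM final with 10 nM fluorescein-labelled heparin-like hexasaccharide probe in PBS (10 mM, pH 7.4) plus 0.5% BSA. […] Shaken 5 min in the dark; polarization read at ex 485 / em 535 nm. Triplicate wells averaged, one-site competition fit for IC50. At least three independent experiments.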

[1] = target: Fibroblast growth factor 2 (Homo sapiens, UniProt P09038); assay: Inhibition of fluorescein labelled heparin-like hexasaccharide probe binding to recombinant human FGF-2 after 5 mins by fluorescence polarization assay
Sequence of Fibroblast growth factor 2 (P09038 143-288 limits assumed): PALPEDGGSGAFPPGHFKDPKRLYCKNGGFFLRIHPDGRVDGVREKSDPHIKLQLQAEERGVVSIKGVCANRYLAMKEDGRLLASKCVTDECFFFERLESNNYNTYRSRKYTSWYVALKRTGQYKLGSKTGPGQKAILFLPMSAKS

[2] = Solubility of the compound in PBS buffer at 100 uM at pH 7.4 in presence of 1% DMSO; type: physicochemical; details: pH 7.4, 100 µM

COc1ccc(O[C@@H]2O[C@H](C(=O)OCc3ccccc3)[C@@H](O[C@@H]3O[C@H](COS(=O)(=O)O)[C@@H](OS(=O)(=O)O)[C@H](O[C@@H]4O[C@H](C(=O)OCc5ccccc5)[C@@H](O[C@@H]5O[C@H](COS(=O)(=O)O)[C@@H](OS(=O)(=O)O)[C@H](OC(=O)CCC(C)=O)[C@H]5NC(=O)C(F)(F)F)[C@H](OCc5ccccc5)[C@H]4OC(=O)c4ccccc4)[C@H]3NC(=O)C(F)(F)F)[C@H](OCc3ccccc3)[C@H]2OC(=O)c2ccccc2)cc1
pIC50 (Midkine): 5.89 | pIC50 [1]: 4.38

COc1ccc(O[C@@H]2O[C@H](COC(=O)CCC(F)(F)C(F)(F)C(F)(F)C(F)(F)C(F)(F)C(F)(F)C(F)(F)C(F)(F)F)[C@@H](O[C@@H]3O[C@H](CO[SH+]([O-])(O)O)[C@@H](O[SH+]([O-])(O)O)[C@H](O[C@@H]4O[C@H](COC(=O)C(C)(C)C)[C@@H](O[C@@H]5O[C@H](CO[SH+]([O-])(O)O)[C@@H](O[SH+]([O-])(O)O)[C@H](OC(=O)CCC(C)=O)[C@H]5N5C(=O)c6ccccc6C5=O)[C@H](OCc5ccccc5)[C@H]4OC(=O)c4ccccc4)[C@H]3N3C(=O)c4ccccc4C3=O)[C@H](OCc3ccccc3)[C@H]2OC(=O)c2ccccc2)cc1
solubility [2]: Soluble

COc1ccc(O[C@@H]2O[C@H](C(=O)O)[C@@H](O[C@@H]3O[C@H](COS(=O)(=O)O)[C@@H](OS(=O)(=O)O)[C@H](O[C@@H]4O[C@H](C(=O)O)[C@@H](O[C@@H]5O[C@H](COS(=O)(=O)O)[C@@H](OS(=O)(=O)O)[C@H](O)[C@H]5NC(C)=O)[C@H](O)[C@H]4O)[C@H]3NC(C)=O)[C@H](O)[C@H]2O)cc1
pIC50 (Midkine): 3.60 | pIC50 [1]: 3.57
